Experimental data as given in ChEMBL document CHEMBL1781979, “The discovery of novel calcium sensing receptor negative allosteric modulators” (Bioorg Med Chem Lett, 2009).
Active and inactive are the calls of the source. No cut-off for these calls is given here.

Experiments:
[1] = biological target: T1, Extracellular calcium-sensing receptor (Homo sapiens, UniProt P41180); experiment: Negative allosteric modulator activity at human recombinant calcium sensing receptor expressed in HEK cells; assay type: functional, cell-based, HEK293
T1 sequence (P41180 whole entry): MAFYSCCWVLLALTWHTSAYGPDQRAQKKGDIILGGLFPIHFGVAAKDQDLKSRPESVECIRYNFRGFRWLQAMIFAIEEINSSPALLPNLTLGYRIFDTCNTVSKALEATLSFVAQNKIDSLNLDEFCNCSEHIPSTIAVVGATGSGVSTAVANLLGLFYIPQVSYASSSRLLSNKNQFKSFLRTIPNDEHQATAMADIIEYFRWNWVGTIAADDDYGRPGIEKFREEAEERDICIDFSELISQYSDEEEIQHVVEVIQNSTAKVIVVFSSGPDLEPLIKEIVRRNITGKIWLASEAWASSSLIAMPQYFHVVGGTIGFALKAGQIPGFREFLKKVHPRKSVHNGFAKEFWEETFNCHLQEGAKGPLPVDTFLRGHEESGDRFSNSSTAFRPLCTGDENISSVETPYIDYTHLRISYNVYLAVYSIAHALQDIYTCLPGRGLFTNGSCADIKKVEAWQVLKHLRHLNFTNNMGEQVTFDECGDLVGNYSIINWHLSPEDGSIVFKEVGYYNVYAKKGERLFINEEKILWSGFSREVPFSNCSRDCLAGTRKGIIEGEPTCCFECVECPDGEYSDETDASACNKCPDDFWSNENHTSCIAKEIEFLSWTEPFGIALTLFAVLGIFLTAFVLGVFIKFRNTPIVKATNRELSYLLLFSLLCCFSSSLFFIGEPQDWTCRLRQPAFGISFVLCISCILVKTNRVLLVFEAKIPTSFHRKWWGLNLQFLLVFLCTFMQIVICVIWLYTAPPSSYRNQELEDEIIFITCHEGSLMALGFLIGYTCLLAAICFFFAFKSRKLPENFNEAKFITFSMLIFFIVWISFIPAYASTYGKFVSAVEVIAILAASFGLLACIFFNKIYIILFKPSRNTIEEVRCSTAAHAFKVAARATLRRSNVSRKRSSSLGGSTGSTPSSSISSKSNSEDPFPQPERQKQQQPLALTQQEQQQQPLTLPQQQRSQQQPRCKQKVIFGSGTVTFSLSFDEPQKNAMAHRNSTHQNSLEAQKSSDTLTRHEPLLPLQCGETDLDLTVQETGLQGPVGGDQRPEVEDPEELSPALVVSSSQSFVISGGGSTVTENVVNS
Summary of the method: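 Human recombinant CaSR expressed in HEK cells; potency from n = 3 determinations.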

[2] = Intrinsic clearance in human liver microsomes assessed per mg of protein; assay type: ADME, Microsome
Summary of the method: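 Stability in human liver microsomes reported as intrinsic clearance, µL/min/mg microsomal protein.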

[3] = Intrinsic clearance in rat liver microsomes assessed per mg of protein; assay type: ADME, Microsome
Summary of the method: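 Rat liver microsomes; stability expressed as intrinsic clearance in µL/min/mg of microsomal protein.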

[4] = Lipophilicity, log D of the compound; assay type: physicochemical; conditions: octanol/water
[5] = Volume of distribution in Sprague-Dawley rat at 1 mg/kg, iv; assay type: ADME, organism-based; design: dose 1 mg/kg, route intravenous; conditions: in vivo
Summary of the method: (§1)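 Intravenous dosing at 1 mg/kg to rats; volume of distribution, plasma clearance (mL/min/kg) and half-life derived from the iv plasma profile.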

[6] = Clearance in Sprague-Dawley rat at 1 mg/kg, iv; assay type: ADME, organism-based; design: dose 1 mg/kg, route intravenous; conditions: in vivo; summary of the method: as §1
[7] = Half life in Sprague-Dawley rat at 1 mg/kg, iv; assay type: ADME, organism-based; design: dose 1 mg/kg, route intravenous; conditions: in vivo; summary of the method: as §1
[8] = Oral bioavailability in Sprague-Dawley rat; assay type: ADME, organism-based; conditions: in vivo
[9] = system: Rattus norvegicus; experiment: Clearance in Sprague-Dawley rat at 1 mg/kg, iv; conditions: in vivo
[10] = system: Rattus norvegicus; experiment: Increase in PTH (1-84) release response in Sprague-Dawley rat at 10 mg/kg, po by PTH ELISA; assay type: functional, organism-based; design: dose 10 mg/kg
[11] = Cmax in Sprague-Dawley rat at 10 mg/kg, po; assay type: ADME, organism-based; design: dose 10 mg/kg, route oral; conditions: in vivo
Summary of the method: (§2)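 Oral dosing at 10 mg/kg to rats; total plasma Cmax and oral bioavailability determined from plasma exposure, alongside the 1 mg/kg iv leg.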

[12] = Oral bioavailability in Sprague-Dawley rat at 10 mg/kg; assay type: ADME, organism-based; conditions: in vivo; summary of the method: as §2
[13] = biological target: hERG (KCNH2) (Homo sapiens, UniProt Q12809); experiment: Inhibition of human ERG at 10 uM by whole cell voltage clamp technique
[14] = Inhibition of cytochrome P450; assay type: ADME
[15] = system: Rattus norvegicus; experiment: Toxicity in Sprague-Dawley rat assessed as incidence of adverse effect at 500 mg/kg in 4 day drug toleration study; assay type: organism-based; design: dose 500 mg/kg; conditions: in vivo, 96 h
Summary of the method: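 Rats given 500 mg/kg over a 4 day toleration study, monitored for adverse effects.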

[16] = biological target: Extracellular calcium-sensing receptor (Homo sapiens) (UniProt P41180); experiment: Negative allosteric modulator activity at human calcium sensing receptor expressed in HEK cells

Sequence of hERG (KCNH2) (Q12809 whole entry): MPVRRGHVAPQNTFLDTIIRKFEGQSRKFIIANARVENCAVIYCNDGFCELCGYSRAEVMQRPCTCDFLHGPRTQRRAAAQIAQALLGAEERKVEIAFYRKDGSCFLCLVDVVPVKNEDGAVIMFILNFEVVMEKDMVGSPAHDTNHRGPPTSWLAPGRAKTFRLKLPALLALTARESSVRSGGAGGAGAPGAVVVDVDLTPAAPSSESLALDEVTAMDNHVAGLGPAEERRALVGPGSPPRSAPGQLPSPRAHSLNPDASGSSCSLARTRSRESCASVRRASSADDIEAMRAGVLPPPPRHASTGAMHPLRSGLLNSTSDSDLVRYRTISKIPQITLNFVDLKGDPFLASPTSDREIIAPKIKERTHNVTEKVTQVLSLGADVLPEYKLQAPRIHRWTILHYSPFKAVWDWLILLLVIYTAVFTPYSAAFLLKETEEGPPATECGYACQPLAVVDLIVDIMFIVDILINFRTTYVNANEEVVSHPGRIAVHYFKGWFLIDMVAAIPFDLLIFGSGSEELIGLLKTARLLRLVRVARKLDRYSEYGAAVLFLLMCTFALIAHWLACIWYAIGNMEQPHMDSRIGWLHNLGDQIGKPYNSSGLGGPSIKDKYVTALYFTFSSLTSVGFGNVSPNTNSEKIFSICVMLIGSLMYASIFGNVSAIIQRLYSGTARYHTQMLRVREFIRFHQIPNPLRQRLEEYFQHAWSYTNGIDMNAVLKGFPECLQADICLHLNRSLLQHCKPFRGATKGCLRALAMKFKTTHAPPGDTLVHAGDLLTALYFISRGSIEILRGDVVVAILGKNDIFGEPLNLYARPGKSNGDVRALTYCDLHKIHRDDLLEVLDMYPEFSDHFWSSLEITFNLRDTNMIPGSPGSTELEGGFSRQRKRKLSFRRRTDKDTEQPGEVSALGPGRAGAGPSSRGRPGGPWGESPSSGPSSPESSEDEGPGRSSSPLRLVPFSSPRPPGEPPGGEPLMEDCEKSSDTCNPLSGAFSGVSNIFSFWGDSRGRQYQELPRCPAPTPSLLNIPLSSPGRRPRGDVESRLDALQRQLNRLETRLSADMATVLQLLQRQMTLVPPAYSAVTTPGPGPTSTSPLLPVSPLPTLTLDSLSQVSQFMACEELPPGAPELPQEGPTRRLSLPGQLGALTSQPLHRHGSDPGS

SMILES	IC50 [1]	microsomal CLint [2]	microsomal CLint [3]	logD [4]	also measured
CC(C)(Cc1ccc2ccccc2c1)NC[C@@H](O)COc1cccc(Cl)c1C#N	0.023 µM	157 µL/min/mg	> 100 µL/min/mg	–	–
CC(C)(CC1Cc2ccccc2C1)NC[C@@H](O)COc1cc(C2CC3CC2C2C(C(=O)O)C32)cc(F)c1F (mixture of isomers)	0.056 µM	19 µL/min/mg	35 µL/min/mg	2.6	–
CC(C)(CC1Cc2ccccc2C1)NC[C@@H](O)COc1cccc(C2CC3CC2C2C(C(=O)O)C32)c1 (mixture of isomers)	0.9 µM	15 µL/min/mg	50 µL/min/mg	–	–
CC(C)(CC1Cc2ccccc2C1)NC[C@@H](O)COc1cc(C2CC3CC2C2C(C(=O)O)C32)ccc1C#N (mixture of isomers)	0.006 µM	17 µL/min/mg	25 µL/min/mg	2	Vd [5]: 5 L/kg; clearance [6]: 70 mL/min/kg; half-life [7]: 1.5 h; bioavailability [8]: < 10%; CL [9]: 83 mL/min/kg
Cc1ccc(CC(C)(C)NC[C@@H](O)COc2cccc(C3CC4CC3C3C(C(=O)O)C43)c2)cc1F (mixture of isomers)	3.5 µM	23 µL/min/mg	38 µL/min/mg	–	–
Cc1ccc(CC(C)(C)NC[C@@H](O)COc2cc(C3CC4CC3C3C(C(=O)O)C43)ccc2F)cc1F (mixture of isomers)	0.3 µM	20 µL/min/mg	–	–	–
Cc1ccc(CC(C)(C)NC[C@@H](O)COc2cc(C3CC4CC3C3C(C(=O)O)C43)ccc2C#N)cc1F (mixture of isomers)	0.023 µM	15 µL/min/mg	27 µL/min/mg	2.3	Vd [5]: 5 L/kg; clearance [6]: 70 mL/min/kg; half-life [7]: 1.5 h; bioavailability [8]: < 10%; CL [9]: 83 mL/min/kg
CC(C)(CN1Cc2ccccc2C1=O)NC[C@@H](O)COc1cc(C2CC3CC2C2C(C(=O)O)C32)ccc1C#N (mixture of isomers)	0.35 µM	9 µL/min/mg	< 10 µL/min/mg	–	–
Cc1ccc(CC(C)(C)NC[C@@H](O)CO[C@H](C)c2ccccc2C2CC3CC2C2C(C(=O)O)C32)cc1F (mixture of isomers)	0.025 µM	35 µL/min/mg	45 µL/min/mg	2.4	Activity [10]: Active; Cmax [11]: 1000 nM; bioavailability [12]: > 60%; inhibition at 10 µM [13]: < 10%; inhibition (INH) [14]: Not Active; Activity [15]: Non-toxic
C[C@@H](OC[C@H](O)CNC(C)(C)Cc1ccc(Cl)cc1F)c1ccccc1C1CC2CC1C1C(C(=O)O)C21 (mixture of isomers)	0.05 µM	16 µL/min/mg	14 µL/min/mg	2.8	–
Cc1ccc(CC(C)(C)NC[C@@H](O)CO[C@H](C)c2ccccc2C2CC3CC2C2C(C(=O)O)C32)cc1Cl (mixture of isomers)	0.018 µM	33 µL/min/mg	–	2.6	–
C[C@@H](OC[C@H](O)CNC(C)(C)CC1Cc2ccccc2C1)c1ccccc1C1CC2CC1C1C(C(=O)O)C21 (mixture of isomers)	3.5 µM	23 µL/min/mg	38 µL/min/mg	–	–
CC(C)(CC1Cc2ccccc2C1)NC[C@@H](O)COc1cc(CCC(=O)O)cc(F)c1F [RONACALERET]	0.146 µM	< 8 µL/min/mg	90 µL/min/mg	1.5	Activity [10]: inactive; Cmax [11]: 300 nM; bioavailability [12]: 12%; inhibition at 10 µM [13]: < 10%; IC50 [16]: 0.32 µM
